According to ChEMBL document CHEMBL4613270, “Structure-Activity Relationship Study Enables the Discovery of a Novel Berberine Analogue as the RXRα Activator to Inhibit Colon Cancer” (J Med Chem, 2020):
Activity calls are given as the source filed them. The calls are words filed in the database; no cut-off is given here.

What was measured:
[1] = test system: KM12C; experiment: Antitumor activity against human KM12C cells xenografted in BALB/c mouse assessed as inhibition of tumor growth at 100 mg/kg, ig dosed daily for 15 days relative to control; format: functional; details: po, 360 h, read-out: TGI
Outline: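 Nude mice received subcutaneous injections of KM12C cells (1×10⁶ in 100 μL HBSS) into both flanks. After seven days, tumour-bearing mice (80–200 mm³) were randomized into three groups. Daily intragastric dosing at 100 mg/kg, or CMC-Na vehicle, for 15 days. Tumours then excised and weighed; inhibition rate calculated versus vehicle.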

[2] = test system: HCT-116; experiment: Inhibition of cell proliferation of human HCT116 cells incubated for 15 hrs by MTT assay; format: functional, cell-based; details: HCT-116, 15 h
Outline: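 Cells plated at 1×10⁴ per well, incubated overnight at 37 °C, then exposed to a concentration series for 15 h. MTT (5 mg/mL stock) added for 4 h at 37 °C. Formazan dissolved in DMSO and absorbance read at 570 nm. IC50 derived from the dose-response curve.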

[3] = molecular target: T1, Retinoic acid receptor RXR-alpha (Homo sapiens) (UniProt P19793); experiment: Activation of RXRalpha in human KM12C cells assessed as increase in p21 (WAF1/CIP1) protein expression at 25 to 50 uM incubated for 15 hrs by Western blot analysis; format: cell-based
T1 sequence (whole entry): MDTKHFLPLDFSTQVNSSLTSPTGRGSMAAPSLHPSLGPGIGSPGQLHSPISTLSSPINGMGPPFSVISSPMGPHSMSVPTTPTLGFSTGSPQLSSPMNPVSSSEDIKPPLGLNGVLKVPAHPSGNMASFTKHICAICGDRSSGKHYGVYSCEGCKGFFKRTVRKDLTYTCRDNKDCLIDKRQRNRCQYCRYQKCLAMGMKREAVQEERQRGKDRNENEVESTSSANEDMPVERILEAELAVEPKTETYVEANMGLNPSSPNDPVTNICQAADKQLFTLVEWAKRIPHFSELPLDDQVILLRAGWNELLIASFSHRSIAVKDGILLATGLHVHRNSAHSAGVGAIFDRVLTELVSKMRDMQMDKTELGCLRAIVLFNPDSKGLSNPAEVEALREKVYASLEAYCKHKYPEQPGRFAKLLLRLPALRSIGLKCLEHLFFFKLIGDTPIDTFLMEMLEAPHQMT

[4] = molecular target: T1, Retinoic acid receptor RXR-alpha (Homo sapiens); experiment: Activation of RXRalpha in human HCT116 cells assessed as […] crease in p21 (WAF1/CIP1) mRNA expression at 30 to 60 uM incubated for 15 hrs by real-time PCR analysis; format: cell-based; details: HCT-116
[5] = Toxicity in BALB/c mouse xenografted with human KM12C cells assessed as effect on biochemical parameter by measuring urea […] level at 100 mg/kg, ig dosed daily for 15 days by automatic chemistry analyzer based analysis (reference value: 8.21 +/- 0.26 mmol/L); format: organism-based; details: in vivo, po, 360 h
[6] = molecular target: T1, Retinoic acid receptor RXR-alpha (Homo sapiens); experiment: Activation of RXRalpha in human KM12C cells assessed as reduction in Cdc2 mRNA expression at 25 to 50 uM incubated for 15 hrs by real-time PCR analysis; format: cell-based
[7] = molecular target: T1, Retinoic acid receptor RXR-alpha (Homo sapiens); experiment: In-vivo activation of RXRalpha in BALB/c mouse xenografted with human KM12C cells assessed as reduction in c-Myc mRNA expression at 100 mg/kg, ig dosed daily for 15 days by real-time PCR analysis; format: functional, organism-based
Outline: (§1)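 KM12C cells (1×10^6 per mouse in 100 μL HBSS) injected subcutaneously into both flanks of nude mice; after seven days, randomized to three groups, dosed intragastrically once daily for 15 days with vehicle (CMC-Na) or 100 mg/kg compound; mice euthanized and tumors removed for analysis.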

[8] = molecular target: T1, Retinoic acid receptor RXR-alpha (Homo sapiens); experiment: In-vivo activation of RXRalpha in BALB/c mouse xenografted with human KM12C cells assessed as reduction in c-Myc protein expression at 100 mg/kg, ig dosed daily for 15 days by Western blot analysis; format: functional, organism-based; outline: as §1
[9] = molecular target: T1, Retinoic acid receptor RXR-alpha (Homo sapiens); experiment: In-vivo activation of RXRalpha in BALB/c mouse xenografted with human KM12C cells assessed as reduction in c-Myc protein expression at 100 mg/kg, ig dosed daily for 15 days by immunohistochemistry analysis; format: functional, organism-based; outline: as §1
[10] = molecular target: T1, Retinoic acid receptor RXR-alpha (Homo sapiens); experiment: Activation of RXRalpha (unknown origin) expressed in human HCT116 cells co-expressing beta-catenin assessed as induction of RXRalpha interaction with beta-catenin at 30 to 60 uM incubated for 15 hrs by mammalian two-hybrid assay; format: cell-based; details: HCT-116
Outline: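 Mammalian two-hybrid: cells co-transfected by lipofection with pBIND-β-catenin/S33Y plus pACT-RXRα (RXRα–β-catenin) or pACT-c-Cbl (β-catenin–c-Cbl); 20 h after transfection, compound added for 15 h; cells lysed in passive lysis buffer, 4 °C, 1 h; firefly and Renilla luciferase read by dual-luciferase kit.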

[11] = molecular target: T1, Retinoic acid receptor RXR-alpha (Homo sapiens); experiment: Activation of RXRalpha in human KM12C cells assessed as […] crease in p21 (WAF1/CIP1) mRNA expression at 25 to 50 uM incubated for 15 hrs by real-time PCR analysis; format: cell-based
[12] = MRT (infinity) in Sprague-Dawley rat at 100 mg/kg, ig measured after 0.083 to 36 hrs by LC-MS/MS analysis; format: ADME, organism-based; details: in vivo, po
Outline: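 SD rats (200 ± 20 g) randomized to three groups; single intragastric dose of 100 mg/kg or vehicle (0.5% CMC-Na). Tail-vein blood (0.5 mL) drawn at 0.083, 0.25, 0.5, 1, 2, 4, 8, 12, 24 and 36 h. Plasma separated by centrifugation at 2000 rpm for 10 min, frozen at -80 °C, then quantified by LC-MS/MS.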

[13] = test system: KM12C; experiment: Activation of RXRalpha R371S mutant LBD (unknown origin) expressed in human KM12C cells at 50 uM incubated for 15 hrs by luciferase reporter gene assay; format: cell-based
Outline: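 KM12C cells co-transfected with pG5luc and pBIND-RXRα-LBD (wild type or mutants) using Lipofectamine 2000. Twenty hours after transfection, compound added at 50 μM for 15 h. Cells lysed in passive lysis buffer (4 °C, 1 h), then firefly and Renilla luciferase read by dual-luciferase assay. Basal level normalized to 1.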

[14] = Toxicity in BALB/c mouse xenografted with human KM12C cells assessed as effect on biochemical parameter by measuring TBIL level at 100 mg/kg, ig dosed daily for 15 days by automatic chemistry analyzer based analysis (reference value: 0.28 +/- 0.024 umol/L); format: organism-based; details: in vivo, po, 360 h
[15] = Toxicity in BALB/c mouse xenografted with human KM12C cells assessed as effect on biochemical parameter by measuring total cholesterol level at 100 mg/kg, ig dosed daily for 15 days by automatic chemistry analyzer based analysis (reference value: 2.32 +/- 0.11 mmol/L); format: organism-based; details: in vivo, po, 360 h
[16] = molecular target: T1, Retinoic acid receptor RXR-alpha (Homo sapiens); experiment: Activation of RXRalpha in human KM12C cells assessed as reduction in c-Myc mRNA expression at 25 to 50 uM incubated for 15 hrs by real-time PCR analysis; format: cell-based
[17] = molecular target: T1, Retinoic acid receptor RXR-alpha (Homo sapiens); experiment: Activation of RXRalpha in human HCT116 cells assessed as reduction in Cdc2 protein expression at 30 to 60 uM incubated for 15 hrs by Western blot analysis; format: cell-based; details: HCT-116
[18] = molecular target: T1, Retinoic acid receptor RXR-alpha (Homo sapiens); experiment: Activation of RXRalpha in human HCT116 cells assessed as induction of beta-catenin protein degradation at 30 to 60 uM incubated for 15 hrs by Western blot analysis; format: cell-based; details: HCT-116

| SMILES | inhibition in vivo at 100 mg/kg [1] [%] | IC50 [2] [µM] | Activity [3] | Activity [4] | Activity [5] [mmol/L] | Activity [6] | Activity [7] | Activity [8] | Activity [9] | Activity [10] | Activity [11] | MRT inf [12] [h] | Activity [13] | Activity [14] [µmol/L] | Activity [15] [mmol/L] | Activity [16] | Activity [17] | Activity [18] |
| --- | --- | --- | --- | --- | --- | --- | --- | --- | --- | --- | --- | --- | --- | --- | --- | --- | --- | --- |
| COc1ccc2c(c1)CC[n+]1cc3c(OC)cccc3cc1-2.[Cl-] | 69.1 | 27.2 | Active | Active | 8.39 | Active | Active | Active | Active | Active | Active | 15.7 | inactive | 0.21 | 2.49 | Active | Active | Active |
| COc1ccc2cc3[n+](cc2c1OC)CCc1cc2c(cc1-3)OCO2.[Cl-] [BERBERINE CHLORIDE] | 33.6 | 83.1 | Active | Active | 8.08 | Active | Active | Active | Active | Active | Active | 31.5 | inactive | 0.26 | 2.35 | Active | Active | Active |
